According to ChEMBL document CHEMBL6182834, “Dual EGFR and telomerase inhibitory potential of new triazole tethered Schiff bases endowed with apoptosis: design, synthesis, and biological assessments” (RSC Med Chem, 2025):

Columns and labels:
[1] = molecular target: Epidermal growth factor receptor (Homo sapiens) (UniProt P00533); test: Inhibition of EGFR in human A-375 cells assessed as protein concentration incubated for 1 hrs by ELISA (reference value: 8.91 ng/ml); assay type: cell-based
How it was run: (§1)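 Human EGFR or telomerase measured by sandwich ELISA. Samples and standards incubated 90 min at 37 °C, then biotinylated detection antibody 1 h, avidin-HRP 30 min and substrate about 15 min, all at 37 °C. Reaction stopped and OD read at 450 nm. Concentration taken from the standard curve.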

[2] = Cytotoxicity against human HNO 97 cell line assessed as inhibition of cell growth incubated for 48 hrs by SRB assay; assay type: functional, cell-based; conditions: HNO 97, 48 h
How it was run: (§2)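 Cells plated at 3×10^3/well and left 24 h to attach. Treated at 12.5, 25, 50 and 62.5 µg/mL for 48 h, three wells per concentration, with DMSO (1% v/v) vehicle control. Fixed with 20% TCA, stained with 0.4% SRB, OD read at 570 nm. Survival fraction = treated OD/control OD. IC50 from sigmoidal dose-response curve fitting.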

HepG2 [3] = test: Cytotoxicity against human HepG2 cells assessed as inhibition of cell growth incubated for 48 hrs by SRB assay; assay type: functional, cell-based; conditions: HepG2, 48 h; how it was run: as §2
A-375 [4] = test: Induction of apoptosis in human A-375 cells assessed as upregulation of caspase 8 expression by measuring fold change at 5.04 microg/ml incubated for 1 hrs by ELISA; assay type: functional; conditions: dose 5.04 µg/ml
How it was run: (§3)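 Sandwich ELISA with plate precoated with capture antibody for each of caspase-3, -8, -9, CDK2, CDK4 and CDK6. Samples and a 7-point standard incubated 1 h at 37 °C, then biotinylated antibody 1 h, avidin-HRP 30 min and TMB 10-20 min. Reaction stopped with sulphuric acid and read at 450 nm. Duplicate readings, zero standard subtracted, amounts taken from the standard curve.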

Huh-7 = test: Antiproliferative activity against human Huh-7 cells assessed as growth inhibition at 100 ug/mL incubated for 48 hrs by SRB assay relative to control; assay type: functional; conditions: read-out: GI
How it was run: (§4)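 SRB assay: cells seeded at 3×10^3/well, allowed 24 h to attach, then exposed to 100 µg/mL for 48 h, three wells per concentration, DMSO 1% v/v vehicle control. Cells fixed with 20% trichloroacetic acid and stained with 0.4% SRB, then OD read at 570 nm. Survival fraction taken as treated OD/control OD.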

A-375 [5] = test: Induction of apoptosis in human A-375 cells assessed as downregulation of CDK2 expression by measuring fold change at 5.04 microg/ml incubated for 1 hrs by ELISA; assay type: functional; conditions: dose 5.04 µg/ml; how it was run: as §3
[6] = molecular target: Telomerase reverse transcriptase (Homo sapiens) (UniProt O14746); test: Inhibition of telomerase in human A-375 cells assessed as downregulation of telomerase concentration by measuring fold change incubated for 1 hrs by ELISA; assay type: cell-based; how it was run: as §1
HeLa = test: Antiproliferative activity against human HeLa cells assessed as growth inhibition at 100 ug/mL incubated for 48 hrs by SRB assay relative to control; assay type: functional; conditions: read-out: GI; how it was run: as §4
HCT-116 [7] = test: Antiproliferative activity against human HCT-116 cells assessed as growth inhibition at 100 ug/mL incubated for 48 hrs by SRB assay relative to control; assay type: functional; conditions: read-out: GI; how it was run: as §4
[8] = Cytotoxicity against HSF cells assessed as growth inhibition at 100 ug/mL incubated for 48 hrs by SRB assay relative to control; assay type: toxicity, cell-based; conditions: human, at 100 µg/mL, read-out: GI; how it was run: as §4
A-375 [9] = test: Induction of apoptosis in human A-375 cells assessed as downregulation of CDK4 expression by measuring fold change at 5.04 microg/ml incubated for 1 hrs by ELISA; assay type: functional; conditions: dose 5.04 µg/ml; how it was run: as §3
A-375 [10] = test: Cell cycle arrest in human A-375 cells assessed as increase in accumulation of cells at G0/G1 phase at 3.1 microM incubated for 48 hrs by PI staining based flow cytometry analysis (reference value: 17.29 %)
[11] = Cytotoxicity against human oral epithelial cells (OEC) assessed as growth inhibition at 100 ug/mL incubated for 48 hrs by SRB assay relative to control; assay type: toxicity, cell-based, Oral epithelial cell; conditions: at 100 µg/mL, read-out: GI; how it was run: as §4
HepG2 [12] = test: Antiproliferative activity against human HepG2 cells assessed as growth inhibition at 100 ug/mL incubated for 48 hrs by SRB assay relative to control; assay type: functional; conditions: read-out: GI; how it was run: as §4
A-375 [13] = test: Induction of apoptosis in human A-375 cells assessed as upregulation of caspase 9 expression by measuring fold change at 5.04 microg/ml incubated for 1 hrs by ELISA; assay type: functional; conditions: dose 5.04 µg/ml; how it was run: as §3
A-375 [14] = test: Induction of apoptosis in human A-375 cells assessed as upregulation of caspase 3 expression by measuring fold change at 5.04 microg/ml incubated for 1 hrs by ELISA; assay type: functional; conditions: dose 5.04 µg/ml; how it was run: as §3
MCF7 = test: Antiproliferative activity against human MCF7 cells assessed as growth inhibition at 100 ug/mL incubated for 48 hrs by SRB assay relative to control; assay type: functional; conditions: read-out: GI; how it was run: as §4
[15] = molecular target: Epidermal growth factor receptor (Homo sapiens) (UniProt P00533); test: Inhibition of EGFR in human A-375 cells assessed as downregulation of EGFR concentration by measuring fold change incubated for 1 hrs by ELISA; assay type: cell-based; how it was run: as §1
A-375 [16] = test: Induction of apoptosis in human A-375 cells assessed as downregulation of CDK6 expression by measuring fold change at 5.04 microg/ml incubated for 1 hrs by ELISA; assay type: functional; conditions: dose 5.04 µg/ml; how it was run: as §3
MDA-MB-468 = test: Antiproliferative activity against human MDA-MB-468 cells assessed as growth inhibition at 100 ug/mL incubated for 48 hrs by SRB assay relative to control; assay type: functional; conditions: read-out: GI; how it was run: as §4
[17] = Antiproliferative activity against human HNO 97 cell line assessed as growth inhibition at 100 ug/mL incubated for 48 hrs by SRB assay relative to control; assay type: functional; conditions: read-out: GI; how it was run: as §4
Caco-2 = test: Antiproliferative activity against human Caco-2 cells assessed as growth inhibition at 100 ug/mL incubated for 48 hrs by SRB assay relative to control; assay type: functional; conditions: read-out: GI; how it was run: as §4
[18] = molecular target: Telomerase reverse transcriptase (Homo sapiens) (UniProt O14746); test: Inhibition of telomerase in human A-375 cells assessed as protein concentration incubated for 1 hrs by ELISA (reference value: 3.56 ng/ml); assay type: cell-based; how it was run: as §1
MG-63 = test: Antiproliferative activity against human MG-63 cells assessed as growth inhibition at 100 ug/mL incubated for 48 hrs by SRB assay relative to control; assay type: functional; conditions: read-out: GI; how it was run: as §4
HCT-116 [19] = test: Cytotoxicity against human HCT-116 cells assessed as inhibition of cell growth incubated for 48 hrs by SRB assay; assay type: functional, cell-based; conditions: HCT-116, 48 h; how it was run: as §2
A-375 [20] = test: Antiproliferative activity against human A-375 cells assessed as growth inhibition at 100 ug/mL incubated for 48 hrs by SRB assay relative to control; assay type: functional; conditions: read-out: GI; how it was run: as §4
A-375 [21] = test: Cytotoxicity against human A-375 cells assessed as inhibition of cell growth incubated for 48 hrs by SRB assay; assay type: functional, cell-based; conditions: A-375, 48 h; how it was run: as §2
FaDu = test: Antiproliferative activity against human FaDu cells assessed as growth inhibition at 100 ug/mL incubated for 48 hrs by SRB assay relative to control; assay type: functional; conditions: read-out: GI; how it was run: as §4

Epidermal growth factor receptor (Homo sapiens), sequence (P00533 whole entry): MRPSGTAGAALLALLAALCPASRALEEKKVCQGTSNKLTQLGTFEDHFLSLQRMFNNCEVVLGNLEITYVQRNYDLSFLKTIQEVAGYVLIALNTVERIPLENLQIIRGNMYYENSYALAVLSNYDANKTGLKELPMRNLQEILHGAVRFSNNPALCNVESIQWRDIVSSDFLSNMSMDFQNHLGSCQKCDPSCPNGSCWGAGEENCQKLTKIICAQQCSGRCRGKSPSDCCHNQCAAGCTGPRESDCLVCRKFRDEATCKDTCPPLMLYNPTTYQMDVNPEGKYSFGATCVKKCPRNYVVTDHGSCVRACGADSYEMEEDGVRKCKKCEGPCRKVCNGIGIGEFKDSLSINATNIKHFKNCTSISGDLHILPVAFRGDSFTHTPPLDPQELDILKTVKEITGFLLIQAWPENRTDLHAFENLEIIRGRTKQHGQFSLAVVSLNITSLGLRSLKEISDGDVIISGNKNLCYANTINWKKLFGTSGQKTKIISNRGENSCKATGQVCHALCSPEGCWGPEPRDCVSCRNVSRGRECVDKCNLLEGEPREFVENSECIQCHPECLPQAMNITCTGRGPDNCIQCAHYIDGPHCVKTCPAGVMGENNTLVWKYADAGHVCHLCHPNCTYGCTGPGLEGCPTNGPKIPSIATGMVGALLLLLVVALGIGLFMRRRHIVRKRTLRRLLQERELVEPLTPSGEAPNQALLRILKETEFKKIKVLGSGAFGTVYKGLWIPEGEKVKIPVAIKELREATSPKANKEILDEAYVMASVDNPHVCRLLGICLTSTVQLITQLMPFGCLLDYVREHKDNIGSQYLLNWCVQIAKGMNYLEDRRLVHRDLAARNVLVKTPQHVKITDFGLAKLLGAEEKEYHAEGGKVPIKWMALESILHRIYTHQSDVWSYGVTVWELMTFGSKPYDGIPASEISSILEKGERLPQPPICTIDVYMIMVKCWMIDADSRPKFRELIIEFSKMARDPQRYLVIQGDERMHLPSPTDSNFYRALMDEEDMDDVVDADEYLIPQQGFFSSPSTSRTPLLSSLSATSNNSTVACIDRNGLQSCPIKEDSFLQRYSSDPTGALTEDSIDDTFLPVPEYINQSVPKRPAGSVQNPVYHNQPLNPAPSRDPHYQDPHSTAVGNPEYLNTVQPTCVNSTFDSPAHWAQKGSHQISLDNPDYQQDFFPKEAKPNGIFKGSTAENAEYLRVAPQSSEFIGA
Telomerase reverse transcriptase (Homo sapiens), sequence (O14746 whole entry): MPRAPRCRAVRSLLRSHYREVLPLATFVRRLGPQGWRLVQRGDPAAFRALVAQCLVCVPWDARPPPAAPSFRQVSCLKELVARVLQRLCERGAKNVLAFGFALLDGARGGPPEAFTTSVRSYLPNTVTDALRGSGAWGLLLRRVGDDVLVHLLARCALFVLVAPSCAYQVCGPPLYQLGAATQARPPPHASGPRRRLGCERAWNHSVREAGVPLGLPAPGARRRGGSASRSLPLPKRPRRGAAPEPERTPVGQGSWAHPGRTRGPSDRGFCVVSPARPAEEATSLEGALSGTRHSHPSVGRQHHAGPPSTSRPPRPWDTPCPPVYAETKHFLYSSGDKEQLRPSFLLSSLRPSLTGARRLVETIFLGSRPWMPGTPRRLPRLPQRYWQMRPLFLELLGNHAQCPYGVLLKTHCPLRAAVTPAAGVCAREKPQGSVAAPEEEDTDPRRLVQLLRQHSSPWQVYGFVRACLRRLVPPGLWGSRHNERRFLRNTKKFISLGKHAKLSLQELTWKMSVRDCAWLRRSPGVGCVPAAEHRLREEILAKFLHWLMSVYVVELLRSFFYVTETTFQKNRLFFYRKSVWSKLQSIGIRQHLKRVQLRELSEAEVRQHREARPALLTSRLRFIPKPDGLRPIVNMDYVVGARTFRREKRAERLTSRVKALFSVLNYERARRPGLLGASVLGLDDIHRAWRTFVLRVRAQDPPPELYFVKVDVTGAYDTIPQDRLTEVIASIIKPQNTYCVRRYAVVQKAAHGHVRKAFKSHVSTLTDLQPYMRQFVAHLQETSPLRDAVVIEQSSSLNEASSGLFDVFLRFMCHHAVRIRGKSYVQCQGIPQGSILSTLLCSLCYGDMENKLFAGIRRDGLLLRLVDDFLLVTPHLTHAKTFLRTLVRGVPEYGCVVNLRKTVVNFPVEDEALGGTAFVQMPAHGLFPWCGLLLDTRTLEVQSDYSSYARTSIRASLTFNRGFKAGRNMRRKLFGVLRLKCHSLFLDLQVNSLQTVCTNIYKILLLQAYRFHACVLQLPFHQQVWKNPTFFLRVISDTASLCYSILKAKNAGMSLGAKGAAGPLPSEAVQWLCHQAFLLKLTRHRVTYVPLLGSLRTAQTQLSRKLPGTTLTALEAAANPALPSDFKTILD

## COc1cccc(/C=N/NC(=O)c2nnn(-c3ccc(Cl)cc3)c2C)c1OC
[1]
  Activity: 3.45 ng/mL
[2]
  IC50: 13.3 µM
HepG2 [3]
  IC50: 31.2 µM
A-375 [4]
  fold change (FC): 1.55
Huh-7
  inhibition of growth at 100 µg/mL: 62%
A-375 [5]
  fold change (FC): 2.91
[6]
  fold change (FC): 2.72
HeLa
  inhibition of growth at 100 µg/mL: 63%
HCT-116 [7]
  inhibition of growth at 100 µg/mL: 82%
[8]
  inhibition at 48 h, 100 ug/mL: 25%
A-375 [9]
  fold change (FC): 2.01
A-375 [10]
  Activity: 78.39%
[11]
  inhibition at 48 h, 100 ug/mL: 37%
HepG2 [12]
  inhibition of growth at 100 µg/mL: 80%
A-375 [13]
  fold change (FC): 1.51
A-375 [14]
  fold change (FC): 1.35
MCF7
  inhibition of growth at 100 µg/mL: 70%
[15]
  fold change (FC): 2.58
A-375 [16]
  fold change (FC): 9.15
MDA-MB-468
  inhibition of growth at 100 µg/mL: 69%
[17]
  inhibition of growth at 100 µg/mL: 72%
Caco-2
  inhibition of growth at 100 µg/mL: 55%
[18]
  Activity: 1.31 ng/mL
MG-63
  inhibition of growth at 100 µg/mL: 65%
HCT-116 [19]
  IC50: 13.3 µM
A-375 [20]
  inhibition of growth at 100 µg/mL: 85%
A-375 [21]
  IC50: 12.6 µM
FaDu
  inhibition of growth at 100 µg/mL: 76%
